From ChEMBL document CHEMBL3877308, “Design, synthesis and in vitro biological evaluation of oligopeptides targeting E. coli type I signal peptidase (LepB)” (Bioorg Med Chem, 2017)
Converted amounts (≈) assume the structure as drawn.

Assays:
[1] = Cytotoxicity against human HepG2 cells assessed as reduction in cell viability after 72 hrs by fluorescein diacetate dye based fluorometric microculture assay; format: toxicity
How it was run: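 FMCA on HepG2 cells read at 72 h. Survival index (%) is fluorescence in test wells as percent of control cultures, with blank values subtracted. IC50 was obtained by non-linear regression of log concentration-effect curves.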

[2] = target: Signal peptidase I (Escherichia coli K-12) (UniProt P00803); experiment: (§1) Inhibition of full length Escherichia coli His6-tagged LepB expressed in Escherichia coli C43(DE3) assessed as residual activity at 0.156 uM using dabcyl-VEVGGTATAGAFSRPGLE-(EDANS) as substrate preincubated for 10 mins followed by substrate addition measured for 2 hrs by FRET assay relative to control
How it was run: (§2)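 Enzyme came from the membrane fraction, extracted with 1% reduced Triton X-100 and purified by metal-chelation chromatography in 0.5% detergent. FRET pair was dabcyl acceptor and EDANS donor. EcLepB (final about 50 nM) was pre-incubated with compound 10 min at 22 °C. Reaction was then run with 8 µM substrate, following the linear fluorescence increase at 22 °C for 2 h.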

[3] = target: Signal peptidase I (Escherichia coli K-12) (UniProt P00803); experiment: Inhibition of full length Escherichia coli His6-tagged LepB expressed in Escherichia coli C43(DE3) at 100 uM using dabcyl-VEVGGTATAGAFSRPGLE-(EDANS) as substrate preincubated for 10 mins followed by substrate addition measured for 2 hrs by FRET assay relative to control; how it was run: as §2
Klebsiella pneumoniae = experiment: Antibacterial activity against wild type Klebsiella pneumoniae […] after 16 to 20 hrs by broth microdilution assay; format: functional
How it was run: (§3)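 MIC by broth microdilution in cation-adjusted Mueller-Hinton II medium, following EUCAST and CLSI guidelines; panel of Gram-negative strains plus S. aureus ATCC 29213.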

[4] = target: Signal peptidase I (Escherichia coli K-12) (UniProt P00803); experiment: as §1, with “0.625” for “0.156”; how it was run: as §2
[5] = Hemolytic activity against human RBC at 100 uM after 45 mins by spectrophotometric method relative to control; format: ADME, cell-based, Erythrocyte; conditions: red blood cells (RBC), read-out: Activity
How it was run: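 Hemolysis was tested using red blood cells from heparinized human blood.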

Signal peptidase I = Signal peptidase I (Escherichia coli K-12, UniProt P00803); experiment: Inhibition of full length Escherichia coli His6-tagged LepB expressed in Escherichia coli C43(DE3) using dabcyl-VEVGGTATAGAFSRPGLE-(EDANS) as substrate preincubated for 10 mins followed by substrate addition measured for 2 hrs by FRET assay
How it was run: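 Enzyme extracted from the membrane fraction with 1% reduced Triton X-100 and purified by metal-chelation chromatography in 0.5% detergent. Enzyme (final ~50 nM) was pre-incubated with compound for 10 min at 22 °C. The linear rise in EDANS donor fluorescence (dabcyl acceptor) was then followed at 22 °C for 2 h. IC50 came from non-linear regression of sigmoidal rate-versus-concentration curves.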

Pseudomonas aeruginosa [6] = experiment: Antibacterial activity against wild type Pseudomonas aeruginosa PAO1 after 16 to 20 hrs by broth microdilution assay; format: functional; how it was run: as §3
[7] = target: Signal peptidase I (Escherichia coli K-12) (UniProt P00803); experiment: as §1, with “0.002” for “0.156”; how it was run: as §2
[8] = target: Signal peptidase I (Escherichia coli K-12) (UniProt P00803); experiment: Inhibition of full length Escherichia coli His6-tagged LepB expressed in Escherichia coli C43(DE3) assessed as residual activity at 5 uM using dabcyl-VEVGGTATAGAFSRPGLE-(EDANS) as substrate preincubated for 10 mins followed by substrate addition measured for 2 hrs by FRET assay relative to control; how it was run: as §2
[9] = target: Signal peptidase I (Escherichia coli K-12) (UniProt P00803); experiment: (§4) Inhibition of full length Escherichia coli His6-tagged LepB expressed in Escherichia coli C43(DE3) assessed as residual activity at 10 uM using dabcyl-VEVGGTATAGAFSRPGLE-(EDANS) as substrate preincubated for 10 mins followed by substrate addition measured for 2 hrs by FRET assay relative to control; how it was run: as §2
[10] = target: Signal peptidase I (Escherichia coli K-12) (UniProt P00803); experiment: as §4, with “at 0.078” for “at 10”; how it was run: as §2
[11] = target: Signal peptidase I (Escherichia coli K-12) (UniProt P00803); experiment: as §4, with “at 0.039” for “at 10”; how it was run: as §2
[12] = target: Signal peptidase I (Escherichia coli K-12) (UniProt P00803); experiment: as §4, with “at 0.02” for “at 10”; how it was run: as §2
Pseudomonas aeruginosa [13] = experiment: Antibacterial activity against wild type Pseudomonas aeruginosa PAO750 harboring efflux defective mutant after 16 to 20 hrs by broth microdilution assay; format: functional
How it was run: (§5)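 Broth microdilution MIC in cation-adjusted Mueller-Hinton II medium, following EUCAST and CLSI guidelines; tested on a panel of Gram-negative strains plus S. aureus ATCC 29213 (wild-type).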

Acinetobacter baumannii = experiment: Antibacterial activity against wild type Acinetobacter baumannii ATCC 19606 after 16 to 20 hrs by broth microdilution assay; format: functional; how it was run: as §3
Escherichia coli [14] = experiment: Antibacterial activity against wild type Escherichia coli ATCC 25922 after 16 to 20 hrs by broth microdilution assay; format: functional; how it was run: as §3
Escherichia coli [15] = experiment: Antibacterial activity against Escherichia coli CH3130 harboring tolC deletion mutant after 16 to 20 hrs by broth microdilution assay; format: functional; how it was run: as §5
[16] = target: Signal peptidase I (Escherichia coli K-12) (UniProt P00803); experiment: as §4, with “at 0.001” for “at 10”; how it was run: as §2
Staphylococcus aureus = experiment: Antibacterial activity against wild type Staphylococcus aureus ATCC 29213 after 16 to 20 hrs by broth microdilution assay; format: functional; how it was run: as §3
[17] = target: Signal peptidase I (Escherichia coli K-12) (UniProt P00803); experiment: as §4, with “at 0.0005” for “at 10”; how it was run: as §2
[18] = target: Signal peptidase I (Escherichia coli K-12) (UniProt P00803); experiment: as §4, with “at 0.01” for “at 10”; how it was run: as §2
[19] = target: Signal peptidase I (Escherichia coli K-12) (UniProt P00803); experiment: as §4, with “at 1.25” for “at 10”; how it was run: as §2
Escherichia coli [20] = experiment: Antibacterial activity against Escherichia coli D22 harboring lpxC mutant after 16 to 20 hrs by broth microdilution assay; format: functional; how it was run: as §5
[21] = target: Signal peptidase I (Escherichia coli K-12) (UniProt P00803); experiment: as §4, with “at 0.313” for “at 10”; how it was run: as §2
[22] = target: Signal peptidase I (Escherichia coli K-12) (UniProt P00803); experiment: Potency index, ratio of decanoyl-PTANA-CHO IC50 to compound IC50 for full length Escherichia coli His6-tagged LepB expressed in Escherichia coli C43(DE3)
[23] = target: Signal peptidase I (Escherichia coli K-12) (UniProt P00803); experiment: Inhibition of full length Escherichia coli His6-tagged LepB expressed in Escherichia coli C43(DE3) assessed as residual activity at 2.5 uM using dabcyl-VEVGGTATAGAFSRPGLE-(EDANS) as substrate preincubated for 10 mins followed by substrate addition measured for 2 hrs by FRET assay relative to control; how it was run: as §2
[24] = target: Signal peptidase I (Escherichia coli K-12) (UniProt P00803); experiment: as §4, with “at 0.005” for “at 10”; how it was run: as §2
[25] = target: Signal peptidase I (Escherichia coli K-12) (UniProt P00803); experiment: as §4, with “at 0.0488” for “at 10”; how it was run: as §2
[26] = target: Signal peptidase I (Escherichia coli K-12) (UniProt P00803); experiment: as §4, with “at 0.781” for “at 10”; how it was run: as §2
[27] = target: Signal peptidase I (Escherichia coli K-12) (UniProt P00803); experiment: Inhibition of full length Escherichia coli His6-tagged LepB expressed in Escherichia coli C43(DE3) assessed as residual activity at 25 uM using dabcyl-VEVGGTATAGAFSRPGLE-(EDANS) as substrate preincubated for 10 mins followed by substrate addition measured for 2 hrs by FRET assay relative to control; how it was run: as §2
[28] = target: Signal peptidase I (Escherichia coli K-12) (UniProt P00803); experiment: as §4, with “at 12.5” for “at 10”; how it was run: as §2
[29] = target: Signal peptidase I (Escherichia coli K-12) (UniProt P00803); experiment: as §4, with “at 0.195” for “at 10”; how it was run: as §2
[30] = target: Signal peptidase I (Escherichia coli K-12) (UniProt P00803); experiment: as §4, with “at 1.56” for “at 10”; how it was run: as §2
[31] = target: Signal peptidase I (Escherichia coli K-12) (UniProt P00803); experiment: as §4, with “at 3.13” for “at 10”; how it was run: as §2
[32] = target: Signal peptidase I (Escherichia coli K-12) (UniProt P00803); experiment: Inhibition of full length Escherichia coli His6-tagged LepB expressed in Escherichia coli C43(DE3) assessed as residual activity at 100 uM using dabcyl-VEVGGTATAGAFSRPGLE-(EDANS) as substrate preincubated for 10 mins followed by substrate addition measured for 2 hrs by FRET assay relative to control; how it was run: as §2
[33] = target: Signal peptidase I (Escherichia coli K-12) (UniProt P00803); experiment: as §4, with “at 0.391” for “at 10”; how it was run: as §2
[34] = target: Signal peptidase I (Escherichia coli K-12) (UniProt P00803); experiment: as §4, with “at 0.0977” for “at 10”; how it was run: as §2
[35] = target: Signal peptidase I (Escherichia coli K-12) (UniProt P00803); experiment: as §4, with “at 6.25” for “at 10”; how it was run: as §2
[36] = target: Signal peptidase I (Escherichia coli K-12) (UniProt P00803); experiment: Inhibition of full length Escherichia coli His6-tagged LepB expressed in Escherichia coli C43(DE3) assessed as residual activity at 50 uM using dabcyl-VEVGGTATAGAFSRPGLE-(EDANS) as substrate preincubated for 10 mins followed by substrate addition measured for 2 hrs by FRET assay relative to control; how it was run: as §2
[37] = target: Signal peptidase I (Escherichia coli K-12) (UniProt P00803); experiment: as §4, with “at 0.0244” for “at 10”; how it was run: as §2

Chain of Signal peptidase I (Escherichia coli K-12) (P00803 whole entry): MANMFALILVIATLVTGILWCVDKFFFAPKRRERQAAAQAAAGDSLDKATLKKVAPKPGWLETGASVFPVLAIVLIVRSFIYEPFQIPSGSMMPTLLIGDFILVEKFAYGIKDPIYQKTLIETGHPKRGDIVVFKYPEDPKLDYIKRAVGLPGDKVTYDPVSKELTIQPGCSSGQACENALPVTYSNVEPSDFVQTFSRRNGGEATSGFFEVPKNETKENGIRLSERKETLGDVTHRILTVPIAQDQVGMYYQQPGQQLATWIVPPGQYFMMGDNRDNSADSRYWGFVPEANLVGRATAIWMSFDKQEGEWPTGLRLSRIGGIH
Chain of Signal peptidase I (P00803 whole entry): as above

SMILES | IC50 at 72 h [1] | Activity [2] | inhibition [3] | MIC (Klebsiella pneumoniae) | Activity [4] | hemolysis at 0.75 h, 100 µM [5] | IC50 (Signal peptidase I) | MIC (Pseudomonas aeruginosa [6]) | Activity [7] | Activity [8] | Activity [9] | Activity [10] | Activity [11] | Activity [12] | MIC (Pseudomonas aeruginosa [13]) | MIC (Acinetobacter baumannii) | MIC (Escherichia coli [14]) | MIC (Escherichia coli [15]) | MIC (Staphylococcus aureus) | MIC (Escherichia coli [20]) | other results
CCCCCCCCCC(=O)N1CCC[C@H]1C(=O)N[C@H](C(=O)N[C@@H](C)C(=O)N[C@@H](CC(N)=O)C(=O)N[C@@H](C)B1O[C@@H]2C[C@@H]3C[C@@H](C3(C)C)[C@]2(C)O1)[C@H](C)O | 7.8 µM | 29.6% | > 50% | > 64 µg/mL | 18.1% | 0.4% | 48 nM | > 64 µg/mL | 81.9% | 10.6% | 0.084% | 36.4% | 47% | 66.8% | > 64 µg/mL | > 64 µg/mL | > 64 µg/mL | > 64 µg/mL | 32 µg/mL (≈ 42.1 µM) | > 64 µg/mL | Activity [16]: 84.5%; Activity [17]: 82.6%; Activity [18]: 84.2%; Activity [19]: 16.9%; Activity [21]: 19.7%; Ratio IC50 [22]: 25; Activity [23]: 17.2%
CCCCCCc1ccc(-c2ccc(C(=O)N3CC(CN)C[C@H]3C(=O)N[C@H](C(=O)N[C@@H](C)C(=O)N[C@@H](CC(N)=O)C(=O)N[C@@H](C)B(O)O)[C@H](C)O)cc2)cc1 (stereo partly drawn) | 15.6 µM | 27.4% | > 50% | 8 µg/mL (≈ 10.4 µM) | 25.1% | 2.5% | 6 nM | 64 µg/mL (≈ 83.6 µM) | 85.8% | 28.2% | 24.6% | 25.7% | 27.7% | 36.2% | 4 µg/mL (≈ 5.22 µM) | 8 µg/mL (≈ 10.4 µM) | 16 µg/mL (≈ 20.9 µM) | 2 µg/mL (≈ 2.61 µM) | 0.25 µg/mL (≈ 0.326 µM) | 0.5 µg/mL (≈ 0.653 µM) | Activity [24]: 60.1%; Activity [16]: 86.8%; Activity [17]: 88.8%; Activity [18]: 51.8%; Activity [19]: 28.4%; Activity [21]: 25.3%; Activity [23]: 24.8%
CC(O)[C@H](NC(=O)[C@@H]1CCCN1)C(=O)N[C@@H](C)C(=O)N[C@@H](CC(N)=O)C(=O)N[C@@H](C)B1O[C@@H]2C[C@@H]3C[C@@H](C3(C)C)[C@]2(C)O1 (single isomer, unassigned) | > 64 µM |  | > 50% | > 64 µg/mL |  |  | 26000 nM | > 64 µg/mL |  |  |  |  |  |  | > 64 µg/mL | > 64 µg/mL | > 64 µg/mL | > 64 µg/mL | > 64 µg/mL | > 64 µg/mL | Activity [25]: 96.7%; Activity [26]: 95%; Activity [27]: 56.9%; Activity [28]: 67.2%; Activity [29]: 95.4%; Activity [30]: 90.7%; Activity [31]: 88.6%; Activity [32]: 25.1%; Activity [33]: 95%; Activity [34]: 96%; Activity [35]: 85.8%; Activity [36]: 35.6%; Activity [37]: 92.7%
